# Source: PMC6591795 (ChemistryOpen, 2019)
# Like-named read-outs stand apart in the source and are kept apart here.
# Key:
# [1] = target: T1, GTB (Homo sapiens, UniProt P16442, G235S/G268A/L266M/R176G); assay: methyl TROSY CSP titration, TITAN lineshape analysis; format: binding; settings: for Kd: K D
# T1 sequence (P16442 64-354 R176G/G235S/L266M/G268A limits assumed): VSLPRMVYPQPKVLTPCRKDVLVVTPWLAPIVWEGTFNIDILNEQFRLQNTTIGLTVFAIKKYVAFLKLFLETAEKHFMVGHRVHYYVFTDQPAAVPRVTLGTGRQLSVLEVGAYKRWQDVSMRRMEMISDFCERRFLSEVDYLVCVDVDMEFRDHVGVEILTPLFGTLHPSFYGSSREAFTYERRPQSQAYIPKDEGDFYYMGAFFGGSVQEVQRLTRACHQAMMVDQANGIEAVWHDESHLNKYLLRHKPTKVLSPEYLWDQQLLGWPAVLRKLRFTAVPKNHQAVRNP
# Method in brief: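 Enzyme expressed in D₂O-based M9 minimal medium with ¹³C-methyl precursors, IPTG-induced, and purified by cation-exchange and UDP-affinity chromatography. Ligand titrated at constant protein concentration, with a 2D [¹³C,¹H] HMQC at each point. Kd and koff from a global multi-peak TITAN two-state fit; apo parameters fixed from the ligand-free spectrum; 200-run bootstrap residual resampling.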
# [2] = target: T1, GTB; settings: read-out: KD from ITC; UDP binding to GTB:H-Dis; cited from earlier work
# [3] = GTB in presence of saturating B-Tris
# [4] = GTB in presence of saturating H-Dis
# [5] = GTB in presence of saturating H-Tris I
# [6] = GTB in presence of saturating H-Tris II
# [7] = GTB in presence of saturating H-Tris III
# [8] = GTB in presence of saturating H-Tris IV
# [9] = GTB in presence of saturating H-Tris V
# [10] = GTB in presence of saturating H-Tris VI
# [11] = apo GTB, donor-type ligands, Mg2+, 298 K
structure (smiles),measurement,setting,value
"O=c1ccn([C@@H]2O[C@H](COP(=O)(O)OP(=O)(O)O)[C@@H](O)[C@H]2O)c(=O)[nH]1 [UDP, uridine diphosphate]",koff,[1]; [3],18 ± 1 s⁻¹
same,kon,[1]; [3],28000 M⁻¹ s⁻¹
same,koff,[1]; [4],2.6 ± 0.3 s⁻¹
same,kon,[1]; [4],25000 M⁻¹ s⁻¹
same,off-rate constant koff,"[1]; GTB in presence of saturating H-Dis, from titration analysis (Table 3)",2.6 Hz
same,koff,[1]; [5],2.2 ± 0.2 s⁻¹
same,kon,[1]; [5],58000 M⁻¹ s⁻¹
same,koff,[1]; [6],1.7 ± 0.3 s⁻¹
same,kon,[1]; [6],280000 M⁻¹ s⁻¹
same,koff,[1]; [7],3.6 ± 0.5 s⁻¹
same,kon,[1]; [7],120000 M⁻¹ s⁻¹
same,koff,[1]; [8],12 ± 1 s⁻¹
same,kon,[1]; [8],190000 M⁻¹ s⁻¹
same,koff,[1]; [9],3.4 ± 0.3 s⁻¹
same,kon,[1]; [9],120000 M⁻¹ s⁻¹
same,koff,[1]; [10],2.2 ± 0.2 s⁻¹
same,kon,[1]; [10],69000 M⁻¹ s⁻¹
same,kon multiplied by the UDP concentration (comparable to kAB),"[1]; GTB saturated with H-Dis, kon=2.5×10^4 M^−1s^−1 times 250 μM UDP",ca. 6.3 Hz
same,Kd,[1]; [3],660 ± 10 µM
same,Kd,[1]; [4],103 ± 2 µM
same,Kd,[1]; [5],38 ± 1 µM
same,Kd,[1]; [6],6 ± 1 µM
same,Kd,[1]; [7],29 ± 1 µM
same,Kd,[1]; [8],65 ± 2 µM
same,Kd,[1]; [9],31 ± 1 µM
same,Kd,[1]; [10],32 ± 1 µM
same,Kd,[1]; [11],161 ± 3 µM
same,koff,[1]; [11],243 ± 7 s⁻¹
same,kon,[1]; [11],1.5e+06 M⁻¹ s⁻¹
same,Kd,[2],27 µM
